Reference: publication PMC5542026 (Cell, 2017)
pIC50: −log10 of the molar value. ≈ marks a conversion by molar mass, not a printed value. *1 amine or outer side, *2 acyl side, *3 side chain or, on linkers, in order; H or OH if unused. Where a SMILES comes first, the peptide text is derived from it. Bridges are numbered along the chain shown (N, C = ends). [ ]: non-standard residue; d: D form. The star is where a group is joined. X2 = C[C@H](Oc1ccc([C@H](N[*:1])C(=O)[*:2])cc1)[C@@]1(/C=C/C(=O)[*:3])CO1; X1 = CC(C)[C@H](O)[C@H](C)C(=O)*; aIle = CC[C@@H](C)[C@H](N)C(=O)O; dNMeF = CN[C@H](Cc1ccccc1)C(=O)O; aThr = C[C@H](O)[C@H](N)C(=O)O

What was measured:
[1] = system: E. coli strain D21f2tolC; test: Broth-microdilution MIC, wild-type parent; assay type: cell-based; conditions: LB broth, 16 h, growth inhibited by >90%
[2] = molecular target: T1, E. coli RNAP (Escherichia coli, UniProt P0A8T7+P0A8V2); test: Nucleotide addition in transcription elongation; assay type: biochemical; conditions: 500 μM PUM
In short: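 Run per an earlier published protocol. Reactions contained no inhibitor, the test compound, 2 μM rifampicin or 100 μM lipiarmycin as comparator.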

[3] = system: E. coli strain D21f2tolC; test: MIC on LB agar; assay type: cell-based; conditions: E. coli D21f2tolC plated on LB agar
[4] = system: E. coli D21f2tolC with plasmid-encoded RNAP β/β′ derivatives; test: E. coli plasmid-based resistance assay; assay type: cell-based; conditions: substitutions β565 Glu→Gly and β681 Met→Lys
In short: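 E. coli transformants were grown from single colonies in LB with 200 μg/ml ampicillin at 37°C with shaking to OD600 0.4–0.8. They were induced with 1 mM IPTG for 1 h. About 2×10^5 cells were added to wells holding a 2-fold dilution series of test compound in the same medium (final 0 or 25–4000 μg/ml) and incubated 16 h at 37°C with shaking.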

[5] = system: E. coli GE-resistant mutants; test: Cross-resistance of GE-resistant mutants to PUM; assay type: cell-based
[6] = molecular target: [565Glu→Asp]β-RNAP σ^70 holoenzyme (Escherichia coli, UniProt P0A8T7+P0A8V2, E565D); test: Fluorescence-detected transcription assay, mutant RNAP; assay type: biochemical, E. coli
[7] = molecular target: E. coli RNAP core enzyme (Escherichia coli, UniProt P0A8T7+P0A8V2); test: Single-nucleotide-addition reactions; assay type: biochemical; conditions: 25 μM PUM; 2.5 μM NTPs
In short: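 Elongation complexes were assembled on nucleic-acid scaffolds, annealed 5 min at 95°C and step-cooled to 4°C in 5 mM Tris-HCl pH 7.7, 200 mM NaCl, 10 mM MgCl2. Steps at 37°C: 10 min preincubation, 5 min with compound (0 or 25 μM), 5 min with single NTP.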

[8] = molecular target: bacterial RNAP (Escherichia coli, UniProt P0A8T7+P0A8V2); test: RNAP-inhibitory activity in vitro; assay type: biochemical, E. coli; S. aureus; B. subtilis; conditions: read-out: IC50, inhibition of bacterial RNAP
[9] = molecular target: T2, E. coli RNAP σ^70 holoenzyme (Escherichia coli, UniProt P0A8T7+P0A8V2); test: Multiple-nucleotide-addition reactions; assay type: biochemical; conditions: 10 μM NTPs
[10] = system: S. pyogenes Rif-resistant mutants; test: Cross-resistance of Rif-resistant mutants to PUM; assay type: cell-based; conditions: Figs. 1B–C,E
In short: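 S. pyogenes mutants were selected on Todd Hewitt agar with rifampicin at 0.1–2 μg/ml (1–16x MIC) and sequenced. Thirteen mutants and the isogenic wild-type parent were grown in Todd Hewitt broth at 37°C in 7% CO2/6% O2/4% H2/83% N2 to OD600 0.4–0.8. They were tested by broth microdilution with a 2-fold test compound series (0 or 1.56–100 μg/ml) for 16 h at 37°C. MIC was taken at >90% growth inhibition.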

[11] = system: S. pyogenes strain ATCC 12344; test: Spontaneous resistance rate, Luria-Delbrück fluctuation assays; assay type: cell-based; conditions: compared with Rif
In short: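 Luria-Delbrück fluctuation assay. ~1×10^9 cfu S. pyogenes ATCC 12344 per plate were plated on Todd Hewitt agar (1.5% agar) containing 64 or 128 μg/ml test compound, or 1 or 2 μg/ml rifampicin. Colonies were counted after 24 h at 37°C, with at least six independent determinations each.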

[12] = system: S. pyogenes ATCC 12344; test: Broth-microdilution MIC, wild-type parent; assay type: cell-based; conditions: Todd Hewitt broth, 16 h, growth inhibited by >90%
[13] = system: S. pyogenes C203; test: Mouse Streptococcus pyogenes peritonitis model; assay type: in vivo
In short: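 Female ICR mice (23–25 g) were acclimatised for one week at 23±2°C and 55±10% humidity. They were infected intraperitoneally with 4×10^3 cfu S. pyogenes C203 in 0.5 ml saline containing 1% peptone. Groups of eight, randomised and unblinded, received 2.5-fold test compound dilutions in 5% dextrose by one of three regimens: i.v. at 10 min and 6 h (total 3.2–50 mg/kg); single i.v. at 10 min; or single s.c. at 10 min (each total 1.024–40 mg/kg).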

[14] = system: human serum proteins; test: Growth-curve assays in absence and presence of 30% human serum; assay type: in vitro ADME
[15] = molecular target: T2, E. coli RNAP σ^70 holoenzyme; test: Nucleotide addition at elevated NTP concentrations; assay type: biochemical; conditions: 6 μM PUM; 10–500 μM varied NTP
[16] = molecular target: T2, E. coli RNAP σ^70 holoenzyme; test: Nucleotide addition on standard and U-less cassette templates; assay type: biochemical; conditions: standard vs U-less cassette template; 0–20 μM PUM
[17] = molecular target: T2, E. coli RNAP σ^70 holoenzyme; test: Formation of RNAP-promoter open complex; assay type: biochemical; conditions: 500 μM PUM
[18] = system: Staphylococcus simulans strain M22; test: Effects on macromolecular synthesis; assay type: cell-based; conditions: PUM 100–200 μM
In short: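 Staphylococcus simulans M22 was grown in 0.5x Mueller Hinton II broth at 37°C with shaking to OD600 0.5, then diluted to OD600 0.1–0.2. [2-14C]-thymidine was added at 6 kBq/ml for 15 min, and the culture was split. One half received test compound (final 100–200 μM). Samples taken at 0, 10, 20 and 40 min were quenched in ice-cold 10% TCA/1 M NaCl and held 30–60 min on ice.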

[19] = system: S. pyogenes and E. coli resistant mutants; test: Cross-resistance between PUM and Lpm, Myx, Stl, CBR703, Sal; assay type: cell-based
[20] = molecular target: T1, E. coli RNAP; test: Nucleotide addition in transcription initiation; assay type: biochemical; conditions: 500 μM PUM
In short: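 Run per an earlier published protocol, labelled with 5 μM [α32P]UTP (3 Bq/fmol). Reactions contained no inhibitor, the test compound, 2 μM rifampicin or 100 μM lipiarmycin.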

[21] = system: S. pyogenes strain L49 or S. pneumoniae strain L44; test: Checkerboard interaction assays PUM + Rif; assay type: cell-based; conditions: FICI
[22] = system: S. pyogenes PUM-resistant mutants; test: Resistance levels of spontaneous PUM-resistant mutants; assay type: cell-based; conditions: substitutions at β residues 565, 681, and 684, and β′ residue 786

ONC(=Nc1ccccc1)c1cccc(C(F)(F)F)c1 [CBR703]
MICwild-type [1]: 6.25 µg/mL

NC(=O)CC[C@@H](C(=O)NC[C@H]1O[C@@H](c2c[nH]c(=O)[nH]c2=O)[C@H](O)[C@@H]1O)N(O)C(=O)CN=C(N)N [PUM, pseudouridimycin]
effect on nucleotide addition in transcription elongation [2]: Inhibition by PUM of nucleotide addition in transcription elongation
MIC under these conditions [3]: ~800 mg/L (≈ 1640 µM)
resistance (MIC/MICwild-type) [4]: ≥ 4 x
cross-resistance with GE [5]: partial cross-resistance
inhibition of purified RNAP containing β565 Glu→Asp [6]: PUM-resistant phenotype
nucleotide specificity of inhibition, single-nucleotide addition [7]: inhibits incorporation of U, but not G, A, or C
pIC50 [8]: 7.00
nucleotide specificity of inhibition, multiple-nucleotide addition [9]: inhibits incorporation of U, but not G, A, or C
cross-resistance with Rif [10]: no cross-resistance
MICwild-type [1]: 400 µg/mL
spontaneous resistance rates [11]: an order-of-magnitude lower than those of Rif
MICwild-type [12]: 6.25 µg/mL
ED50 (dose yielding 50% survival at 7 days) [13]: 9 mg/kg
antibacterial activity in absence versus presence of human serum ([14]; 30% human serum, Fig. 1C rows 1–4): Identical results
unbound fraction ([14]; human serum proteins, inferred from 30% human serum assays): ~ 100%
effect of high NTP concentrations on transcription inhibition [15]: high concentrations of UTP–but not high concentrations of GTP, ATP, or CTP–overcome transcription inhibition by PUM
template dependence of transcription inhibition [16]: inhibits transcription only on templates that direct incorporation of U
effect on formation of catalytically-competent RNAP-promoter open complex, RPo [17]: Absence of inhibition
effect on DNA synthesis ([14C]-thymidine incorporation) [18]: little or no inhibition of DNA synthesis
effect on RNA synthesis ([3H]-uridine incorporation) [18]: rapid and strong inhibition of RNA synthesis
effect on protein synthesis ([14C]-isoleucine incorporation) [18]: slower and weaker inhibition of protein synthesis
cross-resistance with Lpm, Myx, Stl, CBR703, and Sal [19]: does not exhibit cross-resistance
effect on nucleotide addition in transcription initiation [20]: Inhibition by PUM of nucleotide addition in transcription initiation
antibacterial activity when co-administered with Rif [21]: additive antibacterial activity
PUM-resistance (MIC/MICwild-type) [22]: ≥ 4 x

CO[C@H]1/C=C/O[C@@]2(C)Oc3c(C)c(O)c4c(O)c(c(/C=N/N5CCN(C)CC5)c(O)c4c3C2=O)NC(=O)/C(C)=C\C=C\[C@H](C)[C@H](O)[C@@H](C)[C@@H](O)[C@@H](C)[C@H](OC(C)=O)[C@@H]1C [Rif, rifampin]
MICwild-type [1]: 0.20 µg/mL
MICwild-type [12]: 0.098 µg/mL

CCCC/C(C)=C/C=C(\C)C(=O)c1c(O)cc([C@H](C)CC/C=C/NC(=O)OC)oc1=O [myxopyronin B]
MICwild-type [1]: 0.20 µg/mL
MICwild-type [12]: 6.25 µg/mL

CC[C@@H](C)[C@@H]1NC(=O)[C@H](NC(=O)[C@@H](C)[C@@H](O)C(C)C)[C@H](C)OC(=O)[C@H]2COC(=O)CNC(=O)/C=C/[C@@]3(CO3)[C@H](C)Oc3ccc(cc3)[C@H](NC1=O)C(=O)N(C)[C@H](Cc1ccccc1)C(=O)N[C@@H]([C@H](C)O)C(=O)N2 [salinamide A] (X1-[dT][aIle][X2][dNMeF][aThr][dS]; ester 1-C; linker 3-6 via G)
MICwild-type [1]: 0.049 µg/mL

CNC(=O)[C@@H](C)[C@H]1C(=O)/C(=C(O)/C=C/C(C)=C/[C@@H](C)[C@H]2O[C@@]3(C)O[C@H](C=C[C@@]34CO4)[C@@H]2C)C(=O)N1[C@@H]1CC[C@H](O)[C@H](C)O1 [streptolydigin]
MICwild-type [1]: 3.13 µg/mL
MICwild-type [12]: 3.13 µg/mL

GE23077
MICwild-type [1]: 500 µg/mL

lipiarmycin A3
MICwild-type [1]: 1.56 µg/mL
MICwild-type [12]: 6.25 µg/mL
